The record followed here is PubChem BioAssay.

Assay [1] in a line: hit retest on RPL19A-GFP reporter strain – cell-based, S. cerevisiae, flow cytometry, cherry picks, mother/daughter gates, confirmation (AID 2270;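 active = GFP response below 50% of the DMSO control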). Particulars: 3 h, at 10 µM, stronger effect = lower value, 100 = same GFP as DMSO wells. For orientation: In flow cytometry, cells or beads pass a laser one at a time.
A short description of assay [2]: yeast TOR pathway reporter LAP4-GFP change – cell-based, cherry picks, flow cytometry, mother/daughter gates, confirmation (AID 2271;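 active = GFP response above 150% of the DMSO control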;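 note: ratio of sample to DMSO plate mean so 100% equals DMSO level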). Particulars: S. cerevisiae LAP4-GFP strain, 3 h, at 10 µM, stronger effect = higher value, 100 means same as DMSO control. An outline of the steps:
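System: Alexa 633-stained baker's yeast GFP-fusion strain / Medium: synthetic complete (SC) yeast growth medium / Doses: compound at 10 µM, single point / Times: 3 h treatment at 30 °C with rotation / Detection: HT flow cytometry, GFP fluorescence channel / Benchmarks: DMSO-only negative wells, rapamycin 400 ng/mL positive wells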

A short description of assay [3]: TOR pathway reporter MEP2-GFP, retest of hits – S. cerevisiae, flow cytometry GFP, cherry picks, confirmation (AID 2272;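 active = GFP response above 150% of the DMSO control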;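 note: ratio of well signal to plate DMSO mean so 100% equals DMSO level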). The following applies: S. cerevisiae MEP2-GFP strain, 3 h, at 10 µM, stronger effect = higher value.
Assay [4] in a line: yeast AGP1-GFP fluorescence change, single-dose – cell-based, flow cytometry, S. cerevisiae, cherry picks, confirmation (AID 2273).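 Note: median GFP channel fluorescence over the whole cell population gate.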 Particulars: S. cerevisiae AGP1-GFP strain, 3 h, at 10 µM.
Assay [5] is described as follows: TOR pathway CIT2 reporter hit retest – S. cerevisiae, GFP fusion, cherry picks, mother/daughter gates, confirmation (AID 2274). Particulars: S. cerevisiae CIT2-GFP strain, flow cytometry, 3 h, at 10 µM, stronger effect = higher value.
The mark [6] stands for this setting: measured here: daughter cell gate.
Setting [7] is: measured here: mother cell gate.
Setting [8] is: measured here: daughter cell gate response.
[9] abbreviates: measured here: mother cell gate response.

Activity calls are given as the source filed them.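 Rule for the calls, unless noted: active = GFP response above 150% of the DMSO level; inconclusive = fewer than 70 events counted for a yeast strain; inactive = the rest.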

In the case of `Cc1onc(-c2ccccc2)c1C(=O)NC(=S)NNC(=O)c1ccco1`, the GFP response vs DMSO in assay [1] was 101% (inactive); in assay [1] (setting [6]), 101%; in assay [1] (setting [7]), 102%; in assay [3], 102% (inactive). For the same molecule, the GFP response relative to DMSO is 102% (inactive) in assay [2], 104% in assay [2] (setting [8]) and 103% in assay [2] (setting [9]). Moreover, the GFP response, % of DMSO in assay [4] was 98.1% (inactive); in assay [5], 104% (inactive); in assay [5] (setting [6]) it was 106%; in assay [5] (setting [7]), 99.7%.

As to `CCOc1cc(/C=C2\N=C(C)OC2=O)cc(Br)c1OCCc1ccccc1`, the GFP response vs DMSO was 100% (inactive) in assay [1], 99.8% in assay [1] (setting [6]), 101% in assay [1] (setting [7]) and 99.5% (inactive) in assay [3]. Moreover, the GFP response relative to DMSO in assay [2] was 102% (inactive); in assay [2] (setting [8]), 95%; in assay [2] (setting [9]) it was 103%. For the same molecule, the GFP response, % of DMSO is 97.3% (inactive) in assay [4], 92.1% (inactive) in assay [5], 92.7% in assay [5] (setting [6]) and 88.6% in assay [5] (setting [7]).

With `CCOc1cc(/C=C2\C(=N)N3N=C(S(=O)(=O)CC)SC3=NC2=O)ccc1OC(=O)c1ccco1`, the GFP response vs DMSO in assay [1] is 104% (inactive); in assay [1] (setting [6]), 104%; in assay [1] (setting [7]) it was 105%; in assay [3] it was 104% (inactive). Also, the figures for the GFP response relative to DMSO in assay [2], in assay [2] (setting [8]) and in assay [2] (setting [9]) were 89% (inactive), 92.5% and 90.1%, respectively. Besides, the GFP response, % of DMSO was 100% (inactive) in assay [4], 115% (inactive) in assay [5], 113% in assay [5] (setting [6]) and 113% in assay [5] (setting [7]).

`COc1cc(OC)cc(C(=O)N2CCN(c3ccccc3F)CC2)c1`: the GFP response vs DMSO is 98.6% (inactive) in assay [1], 97.3% in assay [1] (setting [6]), 99.1% in assay [1] (setting [7]) and 100% (inactive) in assay [3]. For the same molecule, the values for the GFP response relative to DMSO in assay [2], in assay [2] (setting [8]) and in assay [2] (setting [9]) were 97.4% (inactive), 98.7% and 98.3%, respectively. Moreover, the GFP response, % of DMSO in assay [4] was 98.3% (inactive); in assay [5] it was 99.1% (inactive); in assay [5] (setting [6]) it was 99.7%; in assay [5] (setting [7]) it was 98.7%.

As to `O=C(Oc1oc(-c2ccco2)nc1C=Nc1ccc(Cl)cc1)c1ccco1`, the GFP response vs DMSO in assay [1] was 104% (inactive); in assay [1] (setting [6]), 104%; in assay [1] (setting [7]) it was 103%; in assay [3], 112% (inactive). The GFP response relative to DMSO in assay [2] was 176% (active); in assay [2] (setting [8]), 154%; in assay [2] (setting [9]) it was 188%. Besides, the GFP response, % of DMSO in assay [4] is 99.8% (inactive); in assay [5], 89.7% (inactive); in assay [5] (setting [6]), 95.2%; in assay [5] (setting [7]), 83.8%.

In the case of `COc1cccc(N=Nc2ccc3cccnc3c2O)c1`, the GFP response vs DMSO in assay [1] is 99.8% (inactive); in assay [1] (setting [6]), 97.6%; in assay [1] (setting [7]), 101%; in assay [3] it was 120% (inactive). For the same molecule, the GFP response relative to DMSO is 147% (inactive) in assay [2], 140% in assay [2] (setting [8]) and 146% in assay [2] (setting [9]). Further, the GFP response, % of DMSO was 93.2% (inactive) in assay [4], 98.8% (inactive) in assay [5], 103% in assay [5] (setting [6]) and 96.8% in assay [5] (setting [7]).

Regarding `Cn1cnc([N+](=O)[O-])c1S(=O)(=O)c1cccc(Cl)c1`, the GFP response vs DMSO in assay [1] was 103% (inactive); in assay [1] (setting [6]) it was 99.9%; in assay [1] (setting [7]), 100%; in assay [3] it was 103% (inactive). Also, the values for the GFP response relative to DMSO in assay [2], in assay [2] (setting [8]) and in assay [2] (setting [9]) were 107% (inactive), 104% and 108%, respectively. Besides, the GFP response, % of DMSO was 113% (inactive) in assay [4], 118% (inactive) in assay [5], 119% in assay [5] (setting [6]) and 113% in assay [5] (setting [7]).

On to `O=C(O)c1ccccc1C(=O)N1CCN(c2ccccc2)CC1`, for which the GFP response vs DMSO in assay [1] was 99.2% (inactive); in assay [1] (setting [6]), 99.9%; in assay [1] (setting [7]) it was 99.7%; in assay [3], 98.3% (inactive). Besides, the GFP response relative to DMSO in assay [2] is 96.7% (inactive); in assay [2] (setting [8]) it was 96%; in assay [2] (setting [9]), 96.1%. The GFP response, % of DMSO in assay [4] was 101% (inactive); in assay [5], 103% (inactive); in assay [5] (setting [6]) it was 105%; in assay [5] (setting [7]), 102%.

As to `COC(CNC(=O)c1ccc2c3c(onc13)-c1ccccc1C2=O)OC`, the GFP response vs DMSO in assay [1] is 99.9% (inactive); in assay [1] (setting [6]), 103%; in assay [1] (setting [7]) it was 95.8%; in assay [3], 120% (inactive). The values for the GFP response relative to DMSO in assay [2], in assay [2] (setting [8]) and in assay [2] (setting [9]) were 188% (active), 170% and 189%, respectively. Further, the GFP response, % of DMSO in assay [4] was 86% (inactive); in assay [5], 91.3% (inactive); in assay [5] (setting [6]), 98.1%; in assay [5] (setting [7]) it was 83.7%.

On to `O=C(OCCOc1ccccc1)c1n[nH]c2ccccc12`, for which the GFP response vs DMSO in assay [1] is 96.4% (inactive); in assay [1] (setting [6]) it was 95.7%; in assay [1] (setting [7]), 97.2%; in assay [3], 97.5% (inactive). Moreover, the figures for the GFP response relative to DMSO in assay [2], in assay [2] (setting [8]) and in assay [2] (setting [9]) were 103% (inactive), 97.9% and 101%, respectively. Also, the GFP response, % of DMSO in assay [4] is 102% (inactive); in assay [5], 102% (inactive); in assay [5] (setting [6]), 104%; in assay [5] (setting [7]), 100%.

In the case of `O=C(c1ccccc1F)N1CCN(c2cccc(C(F)(F)F)c2)CC1`, the GFP response vs DMSO was 98.2% (inactive) in assay [1], 97.6% in assay [1] (setting [6]), 96.5% in assay [1] (setting [7]) and 108% (inactive) in assay [3]. For the same molecule, the figures for the GFP response relative to DMSO in assay [2], in assay [2] (setting [8]) and in assay [2] (setting [9]) were 97.7% (inactive), 101% and 96.4%, respectively. Further, the GFP response, % of DMSO was 106% (inactive) in assay [4], 95.8% (inactive) in assay [5], 97.6% in assay [5] (setting [6]) and 94.9% in assay [5] (setting [7]).

On to `CC(C)(C)C(=O)C(Cl)C(=O)Nc1ccccc1` (configuration not stated), for which the GFP response vs DMSO was 79.7% (inactive) in assay [1], 89.6% in assay [1] (setting [6]), 72.1% in assay [1] (setting [7]) and 145% (inactive) in assay [3]. The GFP response relative to DMSO in assay [2] is 300% (active); in assay [2] (setting [8]) it was 186%; in assay [2] (setting [9]) it was 271%. Also, the GFP response, % of DMSO was 135% (inactive) in assay [4], 126% (inactive) in assay [5], 106% in assay [5] (setting [6]) and 115% in assay [5] (setting [7]).

`CCOc1ccc(N/N=C(/C#N)C(N)=O)cc1`: the GFP response vs DMSO in assay [1] was 82.7% (inactive); in assay [1] (setting [6]), 65.8%; in assay [1] (setting [7]) it was 81.8%; in assay [3] it was 176% (active). The GFP response relative to DMSO is 237% (active) in assay [2], 182% in assay [2] (setting [8]) and 250% in assay [2] (setting [9]). Further, the GFP response, % of DMSO is 113% (inactive) in assay [4], 161% (active) in assay [5], 128% in assay [5] (setting [6]) and 159% in assay [5] (setting [7]).

Regarding `Oc1c(Br)cc(Br)cc1C=Nc1ccc2[nH]ncc2c1`, the GFP response vs DMSO in assay [1] is 99.5% (inactive); in assay [1] (setting [6]), 89.2%; in assay [1] (setting [7]), 97.2%; in assay [3], 112% (inactive). Besides, the GFP response relative to DMSO is 185% (active) in assay [2], 124% in assay [2] (setting [8]) and 176% in assay [2] (setting [9]). Moreover, the GFP response, % of DMSO in assay [4] was 102% (inactive); in assay [5], 96.4% (inactive); in assay [5] (setting [6]), 102%; in assay [5] (setting [7]) it was 87.5%.

For the molecule `COc1ccc(N2CCN(C(=O)CCc3nnc4ccc(N5CCCC5)nn34)CC2)cc1`, the GFP response vs DMSO is 101% (inactive) in assay [1], 99.2% in assay [1] (setting [6]), 101% in assay [1] (setting [7]) and 100% (inactive) in assay [3]. For the same molecule, the results for the GFP response relative to DMSO in assay [2], in assay [2] (setting [8]) and in assay [2] (setting [9]) were 96.2% (inactive), 98.7% and 97.2%, respectively. Also, the GFP response, % of DMSO in assay [4] is 97.8% (inactive); in assay [5], 104% (inactive); in assay [5] (setting [6]), 101%; in assay [5] (setting [7]) it was 104%.

In the case of `O=C1C(Cl)=C(NCCc2ccccc2)C(=O)N1CCc1ccccc1`, the GFP response vs DMSO was 103% (inactive) in assay [1], 103% in assay [1] (setting [6]), 104% in assay [1] (setting [7]) and 112% (inactive) in assay [3]. The GFP response relative to DMSO is 106% (inactive) in assay [2], 107% in assay [2] (setting [8]) and 101% in assay [2] (setting [9]). For the same molecule, the GFP response, % of DMSO in assay [4] was 103% (inactive); in assay [5], 106% (inactive); in assay [5] (setting [6]), 106%; in assay [5] (setting [7]) it was 106%.

`CCN1CCN(C(=O)C2CCN(c3nnc(C)c4c(C)n(-c5ccc(C)cc5)nc34)CC2)CC1`: the GFP response vs DMSO was 97.2% (inactive) in assay [1], 96.5% in assay [1] (setting [6]), 97.8% in assay [1] (setting [7]) and 104% (inactive) in assay [3]. In addition, the GFP response relative to DMSO is 102% (inactive) in assay [2], 101% in assay [2] (setting [8]) and 101% in assay [2] (setting [9]). Besides, the GFP response, % of DMSO is 106% (inactive) in assay [4], 99.3% (inactive) in assay [5], 102% in assay [5] (setting [6]) and 98% in assay [5] (setting [7]).
